From ChEMBL document CHEMBL1124493, “Synthesis and tumor uptake of 5-82Br- and 5-131I-labeled 5-halo-1-(2-fluoro-2-deoxy-beta-D-ribofuranosyl)uracils” (J Med Chem, 1989)
Blank lines part the entries; values can stand above or below the molecule they belong to.

Tests used:
[1] = test system: Mus musculus; test: Biodistribution of intravenously injected [82Br]-labeled compound in bone of BDF1 female mice bearing subcutaneous Lewis lung carcinoma after 0.5 hours; format: ADME, organism-based, Bone element; details: in vivo, iv
Procedure, shortened: (§1)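 82Br-labeled nucleoside given intravenously to female BDF1 mice bearing subcutaneous Lewis lung carcinoma, at 47-130 μg carrying 20-60 kBq. Mice sacrificed at each time point. Wet-weighed tissues γ-counted. Values are percent injected dose per gram wet tissue, mean ± SD, n = 6.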

[2] = test system: Mus musculus; test: Biodistribution of intravenously injected [82Br]-labeled compound in stomach of BDF1 female mice bearing subcutaneous Lewis lung carcinoma after 24 hours; format: ADME, organism-based; details: in vivo, iv
[3] = test system: Mus musculus; test: Biodistribution of intravenously injected [82Br]-labeled compound in blood of BDF1 female mice bearing subcutaneous Lewis lung carcinoma after 4 hours; format: ADME, organism-based; details: in vivo, iv; procedure, shortened: as §1
[4] = test system: Mus musculus; test: Biodistribution of intravenously injected [82Br]-labeled compound in lung of BDF1 female mice bearing subcutaneous Lewis lung carcinoma after 4 hours; format: ADME, organism-based; details: in vivo, iv
Procedure, shortened: (§2)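 Female BDF1 mice with subcutaneous Lewis lung carcinoma given an iv injection of [82Br]-labelled nucleoside, 47-130 μg carrying 20-60 kBq 82Br. Tissues were excised, weighed wet and γ-counted. Values are percent injected dose per gram of wet tissue, mean ± standard deviation of six animals, with organ-to-tumour ratios derived.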

[5] = test system: Mus musculus; test: Biodistribution of intravenously injected [82Br]-labeled compound in spleen of BDF1 female mice bearing subcutaneous Lewis lung carcinoma after 0.50 hours; format: ADME, organism-based; details: in vivo, iv, 0.5 h; procedure, shortened: as §2
[6] = test system: Mus musculus; test: Biodistribution of intravenously injected [82Br]-labeled compound in kidney of BDF1 female mice bearing subcutaneous Lewis lung carcinoma after 4 hours; format: ADME, organism-based; details: in vivo, iv; procedure, shortened: as §2
[7] = test system: Mus musculus; test: Biodistribution of intravenously injected [82Br]-labeled compound in kidney of BDF1 female mice bearing subcutaneous Lewis lung carcinoma after 0.5 hours; format: ADME, organism-based; details: in vivo, iv; procedure, shortened: as §2
[8] = species on record: Mus musculus; test: Inhibition constant for influx competition with [6-3H]thymidine in mouse erythrocytes; format: functional
Procedure, shortened: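 Freshly harvested mouse erythrocytes were exposed to various concentrations of test nucleoside and [6-3H]thymidine, and zero-trans thymidine influx was measured. Extracellular [6-3H]thymidine was measured over time by liquid scintillation counting of aliquots. The Ki for competition at the nucleoside transporter was derived by previously described methods.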

[9] = test system: Mus musculus; test: Biodistribution of intravenously injected [82Br]-labeled compound in liver of BDF1 female mice bearing subcutaneous Lewis lung carcinoma after 0.25 hours; format: ADME, organism-based; details: in vivo, iv; procedure, shortened: as §2
[10] = test system: Mus musculus; test: Biodistribution of intravenously injected [82Br]-labeled compound in skin of BDF1 female mice bearing subcutaneous Lewis lung carcinoma after 24 hours; format: ADME, organism-based, Zone of skin; details: in vivo, iv; procedure, shortened: as §2
[11] = test system: Mus musculus; test: Biodistribution of intravenously injected [82Br]-labeled compound in spleen of BDF1 female mice bearing subcutaneous Lewis lung carcinoma after 4 hours; format: ADME, organism-based; details: in vivo, iv
[12] = test system: Mus musculus; test: Biodistribution of intravenously injected [82Br]-labeled compound in gut of BDF1 female mice bearing subcutaneous Lewis lung carcinoma after 0.25 hours; format: ADME, organism-based; details: in vivo, iv; procedure, shortened: as §1
[13] = test system: Mus musculus; test: Biodistribution of intravenously injected [82Br]-labeled compound in bone of BDF1 female mice bearing subcutaneous Lewis lung carcinoma after 1 hours; format: ADME, organism-based, Bone element; details: in vivo, iv; procedure, shortened: as §1
[14] = test system: Mus musculus; test: Biodistribution of intravenously injected [82Br]-labeled compound in bone of BDF1 female mice bearing subcutaneous Lewis lung carcinoma after 24 hours; format: ADME, organism-based, Bone element; details: in vivo, iv; procedure, shortened: as §1
[15] = test system: Mus musculus; test: Biodistribution of intravenously injected [82Br]-labeled compound in skin of BDF1 female mice bearing subcutaneous Lewis lung carcinoma after 0.25 hours; format: ADME, organism-based, Zone of skin; details: in vivo, iv; procedure, shortened: as §2
[16] = test system: Mus musculus; test: Biodistribution of intravenously injected [82Br]-labeled compound in liver of BDF1 female mice bearing subcutaneous Lewis lung carcinoma after 1 hours; format: ADME, organism-based; details: in vivo, iv; procedure, shortened: as §2
[17] = test system: Mus musculus; test: Biodistribution of intravenously injected [82Br]-labeled compound in muscle of BDF1 female mice bearing subcutaneous Lewis lung carcinoma after 1 hours; format: ADME, organism-based, Muscle tissue; details: in vivo, iv; procedure, shortened: as §2
[18] = species on record: Mus musculus; test: Urinary iodide observed in BDF1 female mice bearing lewis lung tumor after 0-0.5 hr of injected [131I]-compound; format: functional, tissue-based; details: Urine
[19] = test system: Mus musculus; test: Biodistribution of intravenously injected [131I]-labeled compound in spleen of BDF1 female mice bearing subcutaneous Lewis lung carcinoma after 4 hours; format: ADME, organism-based; details: in vivo, iv
Procedure, shortened: (§3)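 Female BDF1 mice with subcutaneous Lewis lung carcinoma given i.v. 0.5-1.8 μg of 131I-labeled nucleoside (55-110 kBq). Killed at set times. Tissues weighed wet and γ-counted. Radioactivity expressed as percent injected dose per gram wet tissue, mean ± SD of six animals.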

[20] = test system: Mus musculus; test: Biodistribution of intravenously injected [131I]-labeled compound in spleen of BDF1 female mice bearing subcutaneous Lewis lung carcinoma after 2 hours; format: ADME, organism-based; details: in vivo, iv; procedure, shortened: as §3
[21] = test system: Mus musculus; test: Biodistribution of intravenously injected [131I]-labeled compound in liver of BDF1 female mice bearing subcutaneous Lewis lung carcinoma after 0.25 hours; format: ADME, organism-based; details: in vivo, iv
Procedure, shortened: (§4)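 Female BDF1 mice bearing subcutaneous Lewis lung carcinoma received a single intravenous dose of 0.5-1.8 μg of the 131I-labeled nucleoside (55-110 kBq). They were sacrificed at set times, and tissues were weighed wet and γ-counted. Activity is expressed as percent of injected dose per gram of wet tissue, given as mean ± standard deviation for six animals.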

[22] = test system: Mus musculus; test: Biodistribution of intravenously injected [131I]-labeled compound in heart of BDF1 female mice bearing subcutaneous Lewis lung carcinoma after 0.25 hours; format: ADME, organism-based; details: in vivo, iv; procedure, shortened: as §4
[23] = test system: Mus musculus; test: Biodistribution of intravenously injected [131I]-labeled compound in tumor of BDF1 female mice bearing subcutaneous Lewis lung carcinoma after 4 hr; format: ADME, organism-based; details: in vivo, iv; procedure, shortened: as §3
[24] = test system: Mus musculus; test: Biodistribution of intravenously injected [131I]-labeled compound in gut of BDF1 female mice bearing subcutaneous Lewis lung carcinoma after 4 hours; format: ADME, organism-based; details: in vivo, iv; procedure, shortened: as §4
[25] = test system: Mus musculus; test: Biodistribution of intravenously injected [131I]-labeled compound in lung of BDF1 female mice bearing subcutaneous Lewis lung carcinoma after 1 hours; format: ADME, organism-based; details: in vivo, iv; procedure, shortened: as §4
[26] = test system: Mus musculus; test: Biodistribution of intravenously injected [131I]-labeled compound in spleen of BDF1 female mice bearing subcutaneous Lewis lung carcinoma after 1 hours; format: ADME, organism-based; details: in vivo, iv; procedure, shortened: as §3
[27] = test system: Mus musculus; test: Biodistribution of intravenously injected [131I]-labeled compound in blood of BDF1 female mice bearing subcutaneous Lewis lung carcinoma after 8 hours; format: ADME, organism-based; details: in vivo, iv; procedure, shortened: as §4
[28] = species on record: Mus musculus; test: Urinary iodide observed in BDF1 female mice bearing lewis lung tumor after 6-7 hr of injected [131I]-compound; format: functional, tissue-based; details: Urine
[29] = test system: Mus musculus; test: Biodistribution of intravenously injected [131I]-labeled compound in spleen of BDF1 female mice bearing subcutaneous Lewis lung carcinoma after 0.50 hours; format: ADME, organism-based; details: in vivo, iv, 0.5 h; procedure, shortened: as §3
[30] = test system: Mus musculus; test: Biodistribution of intravenously injected [131I]-labeled compound in lung of BDF1 female mice bearing subcutaneous Lewis lung carcinoma after 2 hours; format: ADME, organism-based; details: in vivo, iv; procedure, shortened: as §4
[31] = test system: Mus musculus; test: Biodistribution of intravenously injected [131I]-labeled compound in blood of BDF1 female mice bearing subcutaneous Lewis lung carcinoma after 0.50 hours; format: ADME, organism-based; details: in vivo, iv, 0.5 h; procedure, shortened: as §4
[32] = test system: Mus musculus; test: Biodistribution of intravenously injected [131I]-labeled compound in tumor of BDF1 female mice bearing subcutaneous Lewis lung carcinoma after 0.50 hours; format: ADME, organism-based; details: in vivo, iv, 0.5 h; procedure, shortened: as §3
[33] = test system: Mus musculus; test: Biodistribution of intravenously injected [131I]-labeled compound in gut of BDF1 female mice bearing subcutaneous Lewis lung carcinoma after 2 hours; format: ADME, organism-based; details: in vivo, iv; procedure, shortened: as §4
[34] = test system: Mus musculus; test: Biodistribution of intravenously injected [131I]-labeled compound in kidney of BDF1 female mice bearing subcutaneous Lewis lung carcinoma after 0.5 hours; format: ADME, organism-based; details: in vivo, iv; procedure, shortened: as §4
[35] = test system: Mus musculus; test: Biodistribution of intravenously injected [131I]-labeled compound in kidney of BDF1 female mice bearing subcutaneous Lewis lung carcinoma after 2 hours; format: ADME, organism-based; details: in vivo, iv; procedure, shortened: as §4
[36] = test system: Mus musculus; test: Biodistribution of intravenously injected [131I]-labeled compound in gut of BDF1 female mice bearing subcutaneous Lewis lung carcinoma after 24 hours; format: ADME, organism-based; details: in vivo, iv; procedure, shortened: as §4
[37] = test system: Mus musculus; test: Biodistribution of intravenously injected [131I]-labeled compound in gut of BDF1 female mice bearing subcutaneous Lewis lung carcinoma after 8 hours; format: ADME, organism-based; details: in vivo, iv; procedure, shortened: as §4

Injected dose/g [1]: 0.3%
Injected dose/g [2]: 0.34%
Injected dose/g [3]: 0.6%
Injected dose/g [4]: 0.38%
Injected dose/g [5]: 0.59%
Injected dose/g [6]: 0.48%
Injected dose/g [7]: 2.68%
Ki [8]: 390 µM
Injected dose/g [9]: 1.45%
Injected dose/g [10]: 0.22%
Injected dose/g [11]: 0.28%
Injected dose/g [12]: 1.19%
Injected dose/g [13]: 0.26%
Injected dose/g [14]: 0.14%
Injected dose/g [15]: 1.39%
Injected dose/g [16]: 0.34%
Injected dose/g [17]: 0.21%
Compound: O=c1[nH]c(=O)n([C@H]2O[C@@H](CO)[C@H](O)[C@H]2F)cc1Br

Injected dose/g [19]: 1.8%
Injected dose/g [20]: 1.8%
Injected dose/g [21]: 5.3%
Injected dose/g [22]: 7%
Ki [8]: 410 µM
Injected dose/g [23]: 3.3%
Injected dose/g [24]: 2.1%
Injected dose/g [25]: 7%
Injected dose/g [26]: 2.5%
Injected dose/g [27]: 4.1%
Injected dose/g [29]: 2.9%
Injected dose/g [30]: 5.1%
Injected dose/g [31]: 16%
Injected dose/g [32]: 3.7%
Injected dose/g [33]: 1.9%
Injected dose/g [34]: 18.5%
Injected dose/g [35]: 8.5%
Injected dose/g [36]: 0.07%
Injected dose/g [37]: 1.3%
Compound: O=c1[nH]c(=O)n([C@@H]2O[C@H](CO)[C@@H](O)[C@H]2F)cc1I
Radioactive constituents [18]: 4.7%
Radioactive constituents [28]: 39.8%
